Laboratory results taken from ChEMBL document CHEMBL1143542, “Structure-activity relationships of bivalent aminoglycosides and evaluation of their microbiological activities” (2005).
Values after ≈ are worked out from the molar mass of the structure shown.

Experiments:
Staphylococcus aureus [1] = experiment: In vitro minimum inhibitory concentration against Staphylococcus aureus MRSA 3359; type: functional
In short: (§1)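 Broth microdilution following CLSI M100-S12. Stocks were 10 mg/mL in water, diluted in Mueller–Hinton broth to a top level of 128, then serially 2-fold in plates. Bacteria in cation-adjusted Mueller–Hinton broth were mixed 1:1 with drug and incubated 16–20 h at 35 °C. MIC was the lowest concentration with no visible growth. Run in duplicate with no-antibiotic and no-inoculum (sterility) controls.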

Pseudomonas aeruginosa [2] = experiment: In vitro minimum inhibitory concentration against Pseudomonas aeruginosa PAO-1 Minimum inhibitory concentration against Pseudomonas aeruginosa PAO-1; type: functional; in short: as §1
Enterococcus faecalis = experiment: In vitro minimum inhibitory concentration against Enterococcus faecalis 29212; type: functional; in short: as §1
Pseudomonas aeruginosa [3] = experiment: In vitro minimum inhibitory concentration against Pseudomonas aeruginosa ATCC 27853; type: functional; in short: as §1
Escherichia coli = experiment: In vitro minimum inhibitory concentration against Escherichia coli ATCC 25922; type: functional; in short: as §1
Staphylococcus aureus [4] = experiment: In vitro minimum inhibitory concentration against Staphylococcus aureus ATCC 29213; type: functional; in short: as §1
Pseudomonas aeruginosa [5] = experiment: Susceptibility testing against Pseudomonas aeruginosa PAE_NUH17; S=Susceptible; type: functional, organism-based
In short: (§2)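 Disk diffusion susceptibility profiling against a panel of empirically used antipseudomonal antibiotics. Each strain was categorised as susceptible (S) or intermediate (I).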

Pseudomonas aeruginosa [6] = experiment: Susceptibility testing against Pseudomonas aeruginosa PAE_NUH01; R=Resistant; type: functional, organism-based
In short: (§3)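 Disk diffusion susceptibility profiling of P. aeruginosa reference and clinical isolates against empirically used antipseudomonal antibiotics. Each isolate was categorised as susceptible, intermediate or resistant.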

Pseudomonas aeruginosa [7] = experiment: Susceptibility testing against Pseudomonas aeruginosa PAE_NUH21; S=Susceptible; type: functional, organism-based; in short: as §2
Pseudomonas aeruginosa [8] = experiment: Susceptibility testing against Pseudomonas aeruginosa PAE_NUH05; R=Resistant; type: functional, organism-based; in short: as §3
Pseudomonas aeruginosa [9] = experiment: Susceptibility testing against Pseudomonas aeruginosa PAE_NUH02; R=Resistant; type: functional, organism-based; in short: as §3
Pseudomonas aeruginosa [10] = experiment: Susceptibility testing against Pseudomonas aeruginosa PAE_NUH18; S=Susceptible; type: functional, organism-based; in short: as §2
Pseudomonas aeruginosa [11] = experiment: Susceptibility testing against Pseudomonas aeruginosa PAE_NUH23; S=Susceptible; type: functional, organism-based; in short: as §2
Pseudomonas aeruginosa [12] = experiment: Susceptibility testing against Pseudomonas aeruginosa PAE_NUH20; S=Susceptible; type: functional, organism-based; in short: as §2
Pseudomonas aeruginosa [13] = experiment: Susceptibility testing against Pseudomonas aeruginosa PAE_NUH07; R=Resistant; type: functional, organism-based; in short: as §3
Pseudomonas aeruginosa [14] = experiment: Susceptibility testing against Pseudomonas aeruginosa PAE_NUH03; R=Resistant; type: functional, organism-based; in short: as §3
Pseudomonas aeruginosa [15] = experiment: Susceptibility testing against Pseudomonas aeruginosa ATCC 27853; S=Susceptible; type: functional, organism-based; in short: as §2
Pseudomonas aeruginosa [16] = experiment: Susceptibility testing against Pseudomonas aeruginosa PAE_NUH19; S=Susceptible; type: functional, organism-based; in short: as §2
Pseudomonas aeruginosa [17] = experiment: Susceptibility testing against Pseudomonas aeruginosa PAE_NUH06; R=Resistant; type: functional, organism-based; in short: as §3
Pseudomonas aeruginosa [18] = experiment: Susceptibility testing against Pseudomonas aeruginosa PAE_NUH24; S=Susceptible; type: functional, organism-based; in short: as §2
Pseudomonas aeruginosa [19] = experiment: Susceptibility testing against Pseudomonas aeruginosa PAE_NUH22; S=Susceptible; type: functional, organism-based; in short: as §2
Pseudomonas aeruginosa [20] = experiment: Susceptibility testing against Pseudomonas aeruginosa PAE_NUH25; S=Susceptible; type: functional, organism-based; in short: as §2
Pseudomonas aeruginosa [21] = experiment: Susceptibility testing against Pseudomonas aeruginosa PAE_NUH04; R=Resistant; type: functional, organism-based; in short: as §3
Pseudomonas aeruginosa [22] = experiment: In vitro minimum inhibitory concentration against Pseudomonas aeruginosa PAO-1; type: functional; in short: as §1
Pseudomonas aeruginosa [23] = experiment: Susceptibility testing against Pseudomonas aeruginosa PAE_NUH07; S=Susceptible; type: functional, organism-based; in short: as §2

MIC (Staphylococcus aureus [1]) [µg/mL] | MIC (Pseudomonas aeruginosa [2]) [µg/mL] | MIC (Enterococcus faecalis) [µg/mL] | MIC (Pseudomonas aeruginosa [3]) [µg/mL] | MIC (Escherichia coli) [µg/mL] | MIC (Staphylococcus aureus [4]) [µg/mL] | SMILES | further results
20.9 (≈ 24.8 µM) | 2.6 (≈ 3.09 µM) | 20.9 (≈ 24.8 µM) | 10.4 (≈ 12.4 µM) | 5.2 (≈ 6.18 µM) | 0.6 (≈ 0.713 µM) | CN(CCCCN(C)C[C@@H](O)CO[C@@H]1[C@@H](O)[C@H](O[C@H]2O[C@H](CN)[C@@H](O)C[C@H]2N)[C@@H](N)C[C@H]1N)C[C@H](O)CO[C@@H]1[C@@H](O)[C@H](O[C@@H]2O[C@H](CN)C[C@H](O)[C@H]2N)[C@@H](N)C[C@H]1N | 
 |  |  |  |  |  | O=C(O)c1cn(C2CC2)c2cc(N3CCNCC3)c(F)cc2c1=O | Activity (Pseudomonas aeruginosa [5]): Susceptible; Activity (Pseudomonas aeruginosa [6]): Resistant; Activity (Pseudomonas aeruginosa [7]): Susceptible; Activity (Pseudomonas aeruginosa [8]): Resistant; Activity (Pseudomonas aeruginosa [9]): Resistant; Activity (Pseudomonas aeruginosa [10]): Susceptible; Activity (Pseudomonas aeruginosa [11]): Susceptible; Activity (Pseudomonas aeruginosa [12]): Susceptible; Activity (Pseudomonas aeruginosa [13]): Resistant; Activity (Pseudomonas aeruginosa [14]): Resistant; Activity (Pseudomonas aeruginosa [15]): Susceptible; Activity (Pseudomonas aeruginosa [16]): Susceptible; Activity (Pseudomonas aeruginosa [17]): Resistant; Activity (Pseudomonas aeruginosa [18]): Susceptible; Activity (Pseudomonas aeruginosa [19]): Susceptible; Activity (Pseudomonas aeruginosa [20]): Susceptible; Activity (Pseudomonas aeruginosa [21]): Resistant
> 50 |  | > 50 | 25 (≈ 29.7 µM) | 25 (≈ 29.7 µM) | 12.5 (≈ 14.8 µM) | NC[C@H]1O[C@H](O[C@H]2[C@H](OC[C@H](O)CN3CCN(C[C@@H](O)CO[C@@H]4[C@@H](O)[C@H](N)C[C@H](N)[C@H]4O[C@H]4O[C@H](CN)[C@@H](O)[C@H](O)[C@H]4N)CC3)[C@@H](O)[C@H](N)C[C@@H]2N)[C@H](N)[C@@H](O)[C@@H]1O | MIC (Pseudomonas aeruginosa [22]): 25 µg/mL (≈ 29.7 µM)
16 (≈ 19.7 µM) | 2 (≈ 2.46 µM) | 32 (≈ 39.4 µM) | 2 (≈ 2.46 µM) | 4 (≈ 4.92 µM) | 0.5 (≈ 0.615 µM) | NC[C@@H]1C[C@H](O)[C@@H](N)[C@H](O[C@H]2[C@H](O)[C@@H](OC[C@@H](O)CNCCCCNC[C@@H](O)CO[C@@H]3[C@@H](O)[C@H](O[C@H]4O[C@H](CN)[C@@H](O)C[C@H]4N)[C@@H](N)C[C@H]3N)[C@H](N)C[C@@H]2N)O1 | 
50 (≈ 57.4 µM) |  | > 50 | 1.6 (≈ 1.84 µM) | 25 (≈ 28.7 µM) | 50 (≈ 57.4 µM) | NC[C@H]1O[C@H](O[C@H]2[C@H](OC[C@H](O)CN[C@H]3CC[C@H](NC[C@@H](O)CO[C@@H]4[C@@H](O)[C@H](N)C[C@H](N)[C@H]4O[C@H]4O[C@H](CN)[C@@H](O)[C@H](O)[C@H]4N)CC3)[C@@H](O)[C@H](N)C[C@@H]2N)[C@H](N)[C@@H](O)[C@@H]1O | 
> 50 | > 50 | > 50 | > 50 | > 50 | > 50 | CN(CCOCCOCCN(C)C[C@@H](O)CO[C@@H]1[C@@H](O)[C@H](N)C[C@H](N)[C@H]1O[C@H]1O[C@H](CN)[C@@H](O)[C@H](O)[C@H]1N)C[C@@H](O)CO[C@@H]1[C@@H](O)[C@H](N)C[C@H](N)[C@H]1O[C@H]1O[C@H](CN)[C@@H](O)[C@H](O)[C@H]1N | 
> 50 | 50 (≈ 55.5 µM) | > 50 | 12.5 (≈ 13.9 µM) | 25 (≈ 27.7 µM) | 6.3 (≈ 6.99 µM) | CN(CCCCCCN(C)C[C@@H](O)CO[C@@H]1[C@@H](O)[C@H](N)C[C@H](N)[C@H]1O[C@H]1O[C@H](CN)[C@@H](O)[C@H](O)[C@H]1N)C[C@@H](O)CO[C@@H]1[C@@H](O)[C@H](N)C[C@H](N)[C@H]1O[C@H]1O[C@H](CN)[C@@H](O)[C@H](O)[C@H]1N | 
 |  |  |  |  |  | NCC[C@H](O)C(=O)N[C@@H]1C[C@H](N)[C@@H](O[C@H]2O[C@H](CN)[C@@H](O)[C@H](O)[C@H]2O)[C@H](O)[C@H]1O[C@H]1O[C@H](CO)[C@@H](O)[C@H](N)[C@H]1O | Activity (Pseudomonas aeruginosa [5]): Susceptible; Activity (Pseudomonas aeruginosa [6]): Resistant; Activity (Pseudomonas aeruginosa [7]): Susceptible; Activity (Pseudomonas aeruginosa [8]): Resistant; Activity (Pseudomonas aeruginosa [9]): Resistant; Activity (Pseudomonas aeruginosa [23]): Susceptible; Activity (Pseudomonas aeruginosa [10]): Susceptible; Activity (Pseudomonas aeruginosa [11]): Susceptible; Activity (Pseudomonas aeruginosa [12]): Susceptible; Activity (Pseudomonas aeruginosa [14]): Resistant; Activity (Pseudomonas aeruginosa [15]): Susceptible; Activity (Pseudomonas aeruginosa [16]): Susceptible; Activity (Pseudomonas aeruginosa [17]): Resistant; Activity (Pseudomonas aeruginosa [18]): Susceptible; Activity (Pseudomonas aeruginosa [19]): Susceptible; Activity (Pseudomonas aeruginosa [20]): Susceptible; Activity (Pseudomonas aeruginosa [21]): Resistant
> 50 |  | > 50 | 12.5 (≈ 14.6 µM) | 50 (≈ 58.3 µM) | 12.5 (≈ 14.6 µM) | NC[C@H]1O[C@H](O[C@H]2[C@H](OC[C@H](O)CN3CCCN(C[C@@H](O)CO[C@@H]4[C@@H](O)[C@H](N)C[C@H](N)[C@H]4O[C@H]4O[C@H](CN)[C@@H](O)[C@H](O)[C@H]4N)CC3)[C@@H](O)[C@H](N)C[C@@H]2N)[C@H](N)[C@@H](O)[C@@H]1O | MIC (Pseudomonas aeruginosa [22]): 50 µg/mL (≈ 58.3 µM)
